Source: PubChem BioAssay
A selection: hits, their analogues and other compounds. The true share with any hit is near 4.9%.
STAT3 inh – IL-6 driven STAT3 reporter inhibitors, primary screen, U3A cells, luciferase, luminescence, MLSCN library; IL-6 STAT3-luciferase reporter; host cell line lacks STAT1; AID 862, 2007; 190,000 compounds, 0.89% hits; inhibition, % at 5.5 µM;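 active = inhibition above the mean inhibition across all screened compounds plus 3 SD, cut at about 44% in these data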
STAT3 activator – IL-6 driven STAT3 reporter potentiators, primary screen, U3A cells, luciferase, luminescence, MLSCN library; IL-6 STAT3-luciferase reporter; 100% = signal with IL-6 EC80 alone; activation (% of control), % at 5.6 µM; 190,000 compounds, 0.91% hits; AID 871, 2007;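 active = activation above the screen-wide mean of compound activation plus 3 SD, cut at about 130% in these data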
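Test system: Human STAT1-deficient U3A cells with stable STAT3-luciferase reporter | Also added: Interleukin-6, 33 ng/mL | Timing: Compound pre-incubation 1 h before IL-6, then 6 h stimulation at 37 °C | Technique: Luciferase reporter luminescence | Read-out: Percent of IL-6-only median luminescence | Benchmarks: IL-6-only wells as 100% reference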
APP 5'UTR act – activators of APP 5'UTR luciferase reporter, primary screen, SH-SY5Y cells; SH-SY5Y APP 5'UTR luciferase reporter, luminescence; zero percent = DMSO vehicle wells; activation, % at 2 µM; 190,000 compounds, 1% hits; AID 1276, 2008;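 active = activation above a set limit, based on mean plus 3 SD of controls, cut at about 140% in these data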
STAT1 blocker – STAT1 signaling inhibitors, primary screen, cell-based, HTS, luciferase reporter. NIH 3T3 STAT1-luciferase reporter, IFN-gamma, luminescence. inhibition, % at 5.5 µM. 200,000 compounds, 0.35% hits. AID 920, 2007;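 active = inhibition above a set limit, the mean inhibition across all tested compounds plus 3 SD, cut at about 34% in these data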
STAT1 act – STAT1 signaling activators, primary screen, cell-based, HTS, luciferase reporter | 200,000 compounds, 2.6% hits | AID 932, 2007 | NIH 3T3 STAT1-luciferase reporter, IFN-gamma, luminescence; 100% = IFN-gamma alone, no compound | activation (% of control), % at 5.5 µM;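 active = activation above the screen-wide mean activation plus 3 SD, cut at about 130% in these data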
NF-kB expr up – activators of NF-kB expression in neurons, primary screen, cell-based, HTS; fold change at 12.5 µM; 190,000 compounds, 1.6% hits; human neuronal cells, NF-kB reporter expression; active compounds read high; AID 1239, 2008; in the data active = fold change above about 3.3
Large screens that a line does not name were inactive.

Cc1nc2c(sc3nc4c(cc32)COC(C)(C)C4)c(=O)n1CC(=O)NCc1ccco1	STAT1 act 131
CCn1c(SCC(=O)Nc2ccc(-c3nc4ccc(C)cc4s3)cc2)nnc1-c1ccccc1	STAT1 act 132.2
CCO[C@H]1OC(C(=O)Nc2ccccc2)=C[C@@H](C)[C@@H]1CCCO	none (no result: STAT3 inh, STAT3 activator)
Cc1ccc(C(=O)CC2(O)C(=O)N(C)c3ccccc32)s1 (configuration not stated)	none
O=C(c1ccc2c(c1)OCO2)N1CCN(c2ccc(Cl)cc2)CC1	none
Cc1cccc(NC(=O)c2csnn2)n1	NF-kB expr up 13
CCOC(=O)C(=O)Nc1ccc([N+](=O)[O-])cc1OC	none
Cn1cccc1C1Nc2ccccc2NC2=C1C(=O)CC(C)(C)C2 (configuration not stated)	APP 5'UTR act 139
O=C(Nc1ccccc1)c1ccc(CSc2ccccn2)cc1	APP 5'UTR act 197.2, STAT1 act 133.1
COc1ccccc1N/C=C/c1onc(C)c1[N+](=O)[O-]	STAT3 inh 87.1, APP 5'UTR act 141.9, STAT1 blocker 76.0
O=C(Nc1nnc(C23CC4CC(CC(C4)C2)C3)s1)c1ccc(N2C(=O)CCC2=O)cc1	none
O=C(CC1C(=O)NCCN1Cc1cccc(Oc2ccccc2)c1)NCCCn1cccn1 (configuration not stated)	none
O=C(OCc1nc2ccccc2s1)c1cc2ccccc2oc1=O	STAT3 activator 134.4
COc1cnc(-c2ccccn2)nc1Sc1ccc(F)cc1	none
Cc1ccc(-c2nc3ccccn3c2C=O)cc1	STAT1 act 132
O=C(NC(=S)Nc1ccccc1)c1ccc(Br)o1	STAT1 act 138
O=C(N/N=C/c1cccc(F)c1)c1ccc(Cl)cc1	STAT1 act 138
CC(C)CNC(=S)N(Cc1ccco1)Cc1cc2cc3c(cc2[nH]c1=O)OCCO3	none
CC1=NN(c2ccccc2)C(=O)/C1=C\c1ccc(Br)s1	none (no result: APP 5'UTR act)
COc1ccc(C(=S)Nc2ccc(C)cc2)cc1	STAT1 act 133
Cc1ccc(-n2c(C)csc2=N)cc1	NF-kB expr up 3.51
CCn1cc(C(=O)N2CCN(c3ccccc3F)CC2)c(=O)c2ccc(C)nc21	none (no result: STAT3 inh, STAT3 activator)
Cc1ccc(C(=O)CC(=O)c2cc(Cl)ccc2O)cc1	NF-kB expr up 4.26
Cc1ccc(NCc2n[nH]c(=S)n2Cc2ccccc2)cc1Cl	none
COc1ccc(COc2ccccc2C(=O)NCc2ccccc2)cc1F	none
C(=C\c1nc(-c2cccnc2)no1)/c1ccccc1	STAT1 act 145
CCc1nnc(NC(=O)C2(C)COC(c3ccc(OC)cc3)OC2)s1 (configuration not stated)	none
O=C(Cc1ccccc1)NC1(Cc2ccc(O)cc2)CCCCC1	none
CC1(c2ccccc2)NC(=S)N2C1NC(=S)N2c1ccccc1 (configuration not stated)	none
CCC1CCCCN1C(=O)CCc1nnc(C2CCCCC2)o1 (configuration not stated)	none
CCCCCCCCCCn1c2c(c(=N)c3c1CCC3)CCC2	STAT3 inh 78
CCOc1cnc(-c2ccc(OC)cc2)o1	STAT1 act 135.0
O=C(Nc1ccc(F)cc1)N1CCN(c2nc3ccccc3s2)CC1	STAT3 inh 46
Clc1nc(Cl)nc(NCCC2=CCCCC2)n1	none
CCC(C(=O)OCC(=O)Nc1c(Cl)cccc1Cl)c1ccccc1 (configuration not stated)	none
Cn1cc([N+](=O)[O-])c(C(=O)Nc2ccc(C3CCCCC3)cc2)n1	NF-kB expr up 3.74
CC1CCc2sc(C(=O)N=Nc3c(O)[nH]c4ccccc34)cc2C1 (configuration not stated)	none
CC(C)c1cc(C(=O)Nc2cccc(Cl)c2)no1	APP 5'UTR act 186.7, NF-kB expr up 10.7
COc1ccc2cnn(CCOc3ccccc3)c(=O)c2c1OC	APP 5'UTR act 176, STAT1 act 146, NF-kB expr up 3.6
COc1ccc(-c2csc(NC(=O)c3ccoc3C)n2)cc1	STAT1 act 133
O=C(Nc1ccc(N2CCOCC2)c(Cl)c1)c1ccc([N+](=O)[O-])o1	STAT1 act 129
